Assay results published in PMC7983942 (Clinical Pharmacology and Therapeutics, 2020).

Key:
Type in all cases: in vitro ADME
OATP1B3 = molecular target: T1, OATP1B3 (Homo sapiens, UniProt Q9NPD5); test: Uptake into transporter-transfected vs wild-type HEK293 cells; conditions: rosuvastatin 1 µM, two to four minutes
T1 sequence (Q9NPD5 1-702): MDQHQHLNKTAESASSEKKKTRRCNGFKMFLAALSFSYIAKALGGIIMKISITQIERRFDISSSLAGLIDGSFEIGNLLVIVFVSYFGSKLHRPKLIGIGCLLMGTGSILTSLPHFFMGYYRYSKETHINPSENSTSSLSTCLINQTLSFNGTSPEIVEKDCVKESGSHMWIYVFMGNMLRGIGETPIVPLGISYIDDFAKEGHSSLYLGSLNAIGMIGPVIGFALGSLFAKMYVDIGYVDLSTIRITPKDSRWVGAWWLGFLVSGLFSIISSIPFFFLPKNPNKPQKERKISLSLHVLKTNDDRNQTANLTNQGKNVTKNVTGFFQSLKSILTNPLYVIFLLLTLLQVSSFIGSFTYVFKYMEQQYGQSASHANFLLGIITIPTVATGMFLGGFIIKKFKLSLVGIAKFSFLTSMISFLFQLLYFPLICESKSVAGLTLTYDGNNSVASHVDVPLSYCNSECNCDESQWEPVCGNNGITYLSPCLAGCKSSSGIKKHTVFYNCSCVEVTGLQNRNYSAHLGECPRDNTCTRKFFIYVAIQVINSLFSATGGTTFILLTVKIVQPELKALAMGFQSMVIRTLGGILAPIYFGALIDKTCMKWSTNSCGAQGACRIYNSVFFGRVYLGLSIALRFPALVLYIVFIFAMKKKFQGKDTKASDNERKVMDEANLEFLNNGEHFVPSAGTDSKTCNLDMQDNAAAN
How it was run: (§1)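 HEK293 cells stably transfected with OATP1B1*1A, OATP1B3 or OATP2B1, plus wild-type cells, were seeded on poly-D-lysine plates. Culture was 48 h at 37°C in DMEM with 10% FBS, pyruvate, nonessential amino acids and GlutaMAX. Test compound was 1 µM for 2 min; rosuvastatin probe was 1 µM over 2–4 min. Cells were washed four times in ice-cold buffer and lysed in methanol with internal standard. Readouts were uptake ratio versus wild-type and glucuronide/probe ratio of ratios; mean ± SD, n=3 in one experiment.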

OATP2B1 = molecular target: T2, OATP2B1 (Homo sapiens, UniProt O94956); test: as above; conditions: rosuvastatin 1 µM, two to four minutes
T2 sequence (O94956 1-709): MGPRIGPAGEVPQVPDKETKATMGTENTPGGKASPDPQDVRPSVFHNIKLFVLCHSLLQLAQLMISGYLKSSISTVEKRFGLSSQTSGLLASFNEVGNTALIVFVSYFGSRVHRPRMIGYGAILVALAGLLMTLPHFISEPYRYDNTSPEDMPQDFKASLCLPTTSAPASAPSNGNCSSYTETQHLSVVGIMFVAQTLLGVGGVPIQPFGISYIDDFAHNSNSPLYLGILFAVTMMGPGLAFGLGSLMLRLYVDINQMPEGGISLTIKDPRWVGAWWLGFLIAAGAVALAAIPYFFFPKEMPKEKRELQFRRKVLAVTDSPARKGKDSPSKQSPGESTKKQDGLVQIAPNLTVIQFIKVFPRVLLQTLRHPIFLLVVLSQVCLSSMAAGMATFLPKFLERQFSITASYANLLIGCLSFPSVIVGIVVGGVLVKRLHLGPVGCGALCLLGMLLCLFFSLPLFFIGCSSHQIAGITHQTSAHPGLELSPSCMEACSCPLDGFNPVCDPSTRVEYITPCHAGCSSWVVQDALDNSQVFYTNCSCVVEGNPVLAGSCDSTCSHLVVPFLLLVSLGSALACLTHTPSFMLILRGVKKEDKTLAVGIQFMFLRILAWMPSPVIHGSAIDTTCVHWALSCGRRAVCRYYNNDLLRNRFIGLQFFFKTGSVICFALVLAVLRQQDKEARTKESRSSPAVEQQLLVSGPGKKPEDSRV
How it was run: as §1

OATP1B1*14 = molecular target: T3, OATP1B1*14 (Homo sapiens, UniProt Q9Y6L6, N130D/P155T); test: Uptake into OATP1B1 variant-transfected vs wild-type HEK293 cells; conditions: for Uptake ratio as percentage of OATP1B1*14 in the same experiment: OATP1B1*14 (reference); for Uptake ratio (vs. wild‐type HEK293 cells): OATP1B1*14, 2 minutes
T3 sequence (Q9Y6L6 1-691 N130D/P155T): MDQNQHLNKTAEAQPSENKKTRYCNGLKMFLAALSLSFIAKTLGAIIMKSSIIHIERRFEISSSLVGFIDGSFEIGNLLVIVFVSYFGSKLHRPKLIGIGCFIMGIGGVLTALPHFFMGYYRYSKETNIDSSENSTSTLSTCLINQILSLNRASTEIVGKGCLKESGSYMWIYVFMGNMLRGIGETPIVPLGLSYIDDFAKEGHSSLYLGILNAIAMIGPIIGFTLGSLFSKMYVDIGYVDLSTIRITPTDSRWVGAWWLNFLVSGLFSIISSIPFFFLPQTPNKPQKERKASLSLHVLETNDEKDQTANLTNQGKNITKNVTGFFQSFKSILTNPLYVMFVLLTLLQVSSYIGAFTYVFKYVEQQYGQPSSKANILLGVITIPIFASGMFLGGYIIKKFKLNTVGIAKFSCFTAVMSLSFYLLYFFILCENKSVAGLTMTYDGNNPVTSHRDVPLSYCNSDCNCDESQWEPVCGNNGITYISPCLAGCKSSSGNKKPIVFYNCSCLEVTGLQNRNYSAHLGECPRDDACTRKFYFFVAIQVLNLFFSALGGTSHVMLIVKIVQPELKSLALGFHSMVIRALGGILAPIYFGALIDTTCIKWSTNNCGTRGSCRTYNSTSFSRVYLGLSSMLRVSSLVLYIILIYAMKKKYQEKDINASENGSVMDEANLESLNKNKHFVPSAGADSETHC

[1] = experiment 1, substrate concentration 0.5 µM

CC(C)c1nc(N(C)S(C)(=O)=O)nc(-c2ccc(F)cc2)c1/C=C/[C@@H](O)C[C@@H](O)CC(=O)O [Rosuvastatin]
Uptake ratio (vs. wild‐type HEK293 cells), probe (OATP1B3): 69.8 ± 1.9
Uptake ratio (vs. wild‐type HEK293 cells), probe (OATP2B1): 71.1 ± 9.6
Uptake ratio as percentage of OATP1B1*14 in the same experiment (OATP1B1*14; [1]): 100%
Uptake ratio as percentage of OATP1B1*14 in the same experiment (OATP1B1*14; experiment 2, substrate 1 µM): 100%
Uptake ratio (vs. wild‐type HEK293 cells) (OATP1B1*14; [1]): 15 ± 0.2
Uptake ratio (vs. wild‐type HEK293 cells) (OATP1B1*14; experiment 2, substrate 1 µM): 40 ± 3.3
Uptake ratio (vs. wild‐type HEK293 cells) (OATP1B1*14; experiment 3, substrate 1 µM): 85 ± 5.3
